Source: ChEMBL document CHEMBL1121397, “5-substituted 2-amino-6-phenyl-4(3H)-pyrimidinones. Antiviral- and interferon-inducing agents” (1980)

Tests used:
Human alphaherpesvirus 1 [1] = assay: Protective index was measured on herpes simplex virus type 1(HSV-1) infected mice, at dose of 200 mg/kg/day; ip; type: functional; settings: route intraperitoneal
In short: (§1)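 Mice inoculated ip with 5.6 × 10^4 pfu HSV-1. Compound given ip in saline at the stated (mg/kg)/day at -40, -28, -20, -3 and +3 h relative to infection. Protection index = (control mortality − treated mortality)/control mortality; >0.25 counted as active.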

L929 [2] = assay: Serum interferon response from a single ip administration of 800 mg/kg employing a plaque-reduction assay.(VSV on L929 cells); type: functional, Mus musculus; settings: route intraperitoneal
In short: (§2)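 Serum interferon measured after one ip dose of 800 mg/kg, titrated by VSV plaque reduction on L929 cells. Peak titre within 24 h scored: +++ ≥2000, ++ ≈500-1000, + ≈50-500, ± ≈10-50 units/mL.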

Mus musculus [3] = assay: Tested for in vivo antiviral activity against semliki forest virus in mice after intraperitoneal administration; type: functional; settings: ip
In short: (§3)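 Mice got a single compound dose by the stated route 18 h before a lethal ip Semliki Forest virus challenge, 24 mice per group. ED50 is the minimum dose protecting 50% of mice, calculated by probit analysis of variance, in mg/kg.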

Mus musculus [4] = assay: Tested for in vivo antiviral activity against semliki forest virus in mice after peroral administration; type: functional; settings: po; in short: as §3
Mus musculus [5] = assay: Tested for in vivo antiviral activity against semliki forest virus in mice after subcutaneous administration; type: functional; settings: sc; in short: as §3
Human alphaherpesvirus 1 [6] = assay: Protective index was measured on herpes simplex virus type 1(HSV-1) infected mice, at a dose of 200 mg/kg/day; ip; type: functional; settings: route intraperitoneal; in short: as §1
L929 [7] = assay: Serum interferon response from a single ip administration of 800 mg/kg employing a plaque-reduction assay.(VSV on L929 cells); range 500-1000; type: functional, Mus musculus; settings: route intraperitoneal; in short: as §2
Human alphaherpesvirus 1 [8] = assay: Protective index was measured on herpes simplex virus type 1(HSV-1) infected mice, at a dose of 100 mg/kg/day; ip; type: functional; settings: route intraperitoneal
Human alphaherpesvirus 1 [9] = assay: Protective index was measured on herpes simplex virus type 1(HSV-1) infected mice. at dose of 100 mg/kg/day; ip; type: functional; settings: route intraperitoneal
L929 [10] = assay: Serum interferon response from a single ip administration of 800 mg/kg employing a plaque-reduction assay.(VSV on L929 cells); range 50-500; type: functional, Mus musculus; settings: route intraperitoneal; in short: as §2
Human alphaherpesvirus 1 [11] = assay: Protective index was measured on herpes simplex virus type 1(HSV-1) infected mice, at dose of 100 mg/kg/day; ip; type: functional; settings: route intraperitoneal
Human alphaherpesvirus 1 [12] = assay: Protective index was measured on herpes simplex virus type 1(HSV-1) infected mice. at a dose of 200 mg/kg/day, ip; type: functional; settings: route intraperitoneal; in short: as §1
Human alphaherpesvirus 1 [13] = assay: Protective index was measured on herpes simplex virus type 1(HSV-1) infected mice at 150 mg/kg/day; type: functional; in short: as §1

Nc1nc(O)c(Cl)c(-c2ccccc2)n1
Protection index (Human alphaherpesvirus 1 [1]): 0.62
Interferon response (L929 [2]): >=2000 ml
ED50 (Mus musculus [3]): 100 mg/kg
ED50 (Mus musculus [4]): 90 mg/kg
ED50 (Mus musculus [5]): 105 mg/kg

CCc1c(O)nc(N)nc1-c1ccccc1
Protection index (Human alphaherpesvirus 1 [6]): 0.57
Interferon response (L929 [7]): 1000 mL
ED50 (Mus musculus [3]): 45 mg/kg
ED50 (Mus musculus [4]): 280 mg/kg
ED50 (Mus musculus [5]): > 400 mg/kg

CCCc1c(O)nc(N)nc1-c1ccccc1
Protection index (Human alphaherpesvirus 1 [8]): 0.13
ED50 (Mus musculus [3]): > 400 mg/kg

Nc1nc(O)c(I)c(-c2ccccc2)n1
Protection index (Human alphaherpesvirus 1 [9]): 0.86
Interferon response (L929 [10]): 500 mL
ED50 (Mus musculus [3]): 50 mg/kg
ED50 (Mus musculus [4]): > 400 mg/kg
ED50 (Mus musculus [5]): 25 mg/kg

CCOCCc1c(O)nc(N)nc1-c1ccccc1
Protection index (Human alphaherpesvirus 1 [8]): 0.15
ED50 (Mus musculus [3]): > 800 mg/kg
ED50 (Mus musculus [4]): > 400 mg/kg
ED50 (Mus musculus [5]): > 400 mg/kg

Cc1c(O)nc(N)nc1-c1ccccc1
Protection index (Human alphaherpesvirus 1 [11]): 0.35
Interferon response (L929 [2]): >=2000 ml
ED50 (Mus musculus [3]): 185 mg/kg

Cc1nc(N)nc(O)c1I
Protection index (Human alphaherpesvirus 1 [12]): 0.16
Interferon response (L929 [7]): 1000 mL
ED50 (Mus musculus [3]): 200 mg/kg

C=CCc1c(O)nc(N)nc1-c1ccccc1
Protection index (Human alphaherpesvirus 1 [6]): 0.43
Interferon response (L929 [10]): 50 mL
ED50 (Mus musculus [3]): 95 mg/kg
ED50 (Mus musculus [4]): > 400 mg/kg
ED50 (Mus musculus [5]): > 400 mg/kg

C#CCc1c(O)nc(N)nc1-c1ccccc1
ED50 (Mus musculus [3]): 130 mg/kg
ED50 (Mus musculus [4]): > 400 mg/kg

Cc1nc(N)nc(O)c1Br
Protection index (Human alphaherpesvirus 1 [13]): 0.4
Interferon response (L929 [2]): 1000 mL
ED50 (Mus musculus [3]): 250 mg/kg

Nc1nc(=O)c(Br)c(-c2ccccc2)[nH]1 [BROPIRIMINE]
Interferon response (L929 [2]): >=2000 ml
ED50 (Mus musculus [3]): 100 mg/kg
ED50 (Mus musculus [4]): 100 mg/kg
ED50 (Mus musculus [5]): 50 mg/kg
